pIC50: −log10 of the molar value.
Legend:
humans = conditions: up to 1000 mg daily for several months; cited from earlier work
C4-2 cells = experiment: MTS cell proliferation assay of in vitro cytotoxicity; type: cell-based; conditions: Homo sapiens, C4-2, 72 h, read-out: half minimal inhibitory concentration (IC50)
Summary of the method: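 AR-positive human prostate cancer C4-2 cells exposed for 72 hours to individual flavonoids or to a defined three-flavonoid mixture (molar ratio 1:1:2) across graded concentrations. Viability read by MTS cell proliferation assay; IC50 taken from the dose-effect curves. Data represent three or more independent experiments.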

[1] = Pharmacokinetics and bioavailability of ProFine ingredients; type: in vivo, Sprague-Dawley rats; conditions: ProFine 100 mg/kg oral gavage, rat plasma
rats = conditions: cited from earlier work

Question: For O=c1c(O)c(-c2ccc(O)c(O)c2)oc2cc(O)cc(O)c12 [quercetin], which “adverse effects of human daily intakes” value (humans) is on record?
Answer: The value was “no adverse effects”.

Question: Which results are given for O=c1cc(-c2ccc(O)c(O)c2)oc2cc(O)cc(O)c12 [luteolin]?
Answer: pIC50 (C4-2 cells): 3.94; maximum plasma concentration [1]: 0.44 µM; acute oral toxicity (LD50) (rats): > 5000 mg/kg
